Experiment [1] can be described thus: reducers of endogenous Her2 protein level, primary screen, SKBR3 breast tumor cells, AlphaScreen, ATP viability (AID 461;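 active means Her2 level under about 52% in both replicate screens, with viability over 70% of control, limit read from the data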;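 on Her2 level: lower value means less Her2 protein in the cells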;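 on viability: percent of carrier control wells set as 100% viability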). Particulars: 18-24 h, measured here: SKBR3 viability, ATP luminescence, at 10 µM.
Experiment [2] concerns the target Receptor tyrosine-protein kinase erbB-2 (Homo sapiens) (UniProt P04626). The description is as above. The conditions noted are these: 18-24 h, at 10 µM, stronger effect = lower value.
The nature of experiment [3]: SK-BR-3 cell growth inhibitors, pilot screen, 24 h, human (AID 572;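 active means viability at or below 10% of carrier control in both of two separate runs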;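 further: compound exposure lasted between 18 and 24 h rather than exactly 24 h; 100% = carrier-treated control wells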). The conditions noted are these: SK-BR-3 viability, CellTiter-Glo luminescence, at 10 µM, stronger effect = lower value.
Experiment [4] can be described thus: HUVEC growth inhibition – cell-based, human, primary screen (AID 575;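 active means viability at or below 30% in both replicate assays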;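 further: 100% = median of untreated cell wells with 0.1% DMSO on each plate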). Particulars: HUVEC proliferation, CellTiter-Glo luminescence, 72 h; at 10 µM; stronger effect = lower value. The procedure, abridged:
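Assay system: primary human umbilical vein endothelial cells / Buffer or medium: endothelial basal medium with 2% FBS plus growth supplements / Compound dosing: one dose, 10 µM final, 0.1% DMSO / Timing: 72 h treatment at 37 °C / Signal: CTG luminescence / Benchmarks: 32 DMSO-only cell-control wells (high), 32 MePR drug-control wells (low) per plate / Plate: collagen-coated 384-well format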

Experiment [5] is described as follows: growth inhibitors of H69AR lung tumor, primary screen, human, duplicate replicates (AID 580;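 active means viability at or under a set limit in both replicates, limit being median viability minus 3 SD, cut at about 48% in these data, passing the limit was not always enough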;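 further: 100% = mean luminescence of untreated wells and 0% = no signal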). The conditions noted are these: H69AR lung tumor cells viability, ATP luminescence, 72 h; at 10 µM; stronger effect = lower value.
A short description of experiment [6]: reversal of MRP1-mediated doxorubicin resistance, pilot screen, H69AR cells, doxorubicin co-treatment (AID 601;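 active means viability loss from added drug above about 55%, and viability with drug at most 40%, in both replicates, limit read from the data, passing the limit was not always enough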). Particulars: CellTiter-Glo, 72 h, at 10 µM; for differential viability (reversal): stronger effect = higher value.
Experiment [7] is described as follows: 384-well plate pilot, post-Golgi transport modulator project, inhibition of yeast transport mutant growth (AID 636; in the data active means inhibition above about 31%). The conditions noted are these: absorbance 615 nm, about 18 h, stronger effect = higher value.
Experiment [8] in a line: growth suppression of yeast trafficking mutant, preliminary HTS, modulators of trafficking downstream of Golgi apparatus project, 1536-format plate, OD 615 nm (AID 637). The conditions noted are these: yeast transport mutant growth, absorbance 615 nm, 18 h; stronger effect = higher value.
Setting [9] is: H69AR cells + 2 uM doxorubicin, measured here: viability with 2 uM doxorubicin, stronger effect = lower value.
The mark [10] stands for this setting: H69AR cells, compound alone cytotoxicity.

The source made the active and inactive calls. Unless noted, no stated cut-off is given here; in the data, active means inhibition above about 30%; inactive means the rest.

Receptor tyrosine-protein kinase erbB-2 (Homo sapiens), sequence (P04626 whole entry, looked up): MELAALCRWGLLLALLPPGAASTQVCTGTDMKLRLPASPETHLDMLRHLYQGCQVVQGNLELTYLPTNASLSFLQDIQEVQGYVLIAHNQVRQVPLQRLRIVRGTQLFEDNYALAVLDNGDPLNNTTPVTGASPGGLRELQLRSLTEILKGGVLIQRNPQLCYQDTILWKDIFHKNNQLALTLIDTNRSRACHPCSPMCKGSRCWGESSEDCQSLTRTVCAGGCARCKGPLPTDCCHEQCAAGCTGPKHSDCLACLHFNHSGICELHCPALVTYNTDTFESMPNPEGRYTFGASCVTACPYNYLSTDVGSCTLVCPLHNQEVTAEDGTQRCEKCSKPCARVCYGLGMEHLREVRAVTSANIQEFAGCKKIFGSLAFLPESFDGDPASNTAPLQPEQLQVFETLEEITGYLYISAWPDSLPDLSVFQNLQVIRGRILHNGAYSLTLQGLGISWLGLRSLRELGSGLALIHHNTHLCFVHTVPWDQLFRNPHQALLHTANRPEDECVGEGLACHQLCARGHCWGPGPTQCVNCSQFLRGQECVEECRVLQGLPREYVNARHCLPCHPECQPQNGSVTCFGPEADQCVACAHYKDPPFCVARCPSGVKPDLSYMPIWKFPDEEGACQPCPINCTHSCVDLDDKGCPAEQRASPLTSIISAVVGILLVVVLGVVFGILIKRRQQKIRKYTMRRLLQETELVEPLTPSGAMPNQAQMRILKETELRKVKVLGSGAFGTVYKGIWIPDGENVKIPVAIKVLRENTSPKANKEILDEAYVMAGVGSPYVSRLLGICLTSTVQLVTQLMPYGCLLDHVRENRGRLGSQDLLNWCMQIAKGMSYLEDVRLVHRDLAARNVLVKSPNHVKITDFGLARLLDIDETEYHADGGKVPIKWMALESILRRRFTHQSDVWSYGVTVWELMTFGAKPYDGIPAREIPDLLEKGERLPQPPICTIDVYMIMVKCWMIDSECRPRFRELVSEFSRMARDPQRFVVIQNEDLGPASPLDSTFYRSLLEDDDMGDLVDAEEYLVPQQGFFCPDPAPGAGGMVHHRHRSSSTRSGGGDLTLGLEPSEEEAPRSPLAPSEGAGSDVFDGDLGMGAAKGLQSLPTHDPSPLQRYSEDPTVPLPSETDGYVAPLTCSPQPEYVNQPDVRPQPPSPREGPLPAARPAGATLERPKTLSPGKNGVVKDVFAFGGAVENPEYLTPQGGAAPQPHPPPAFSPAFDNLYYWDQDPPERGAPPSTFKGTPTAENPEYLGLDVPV

For `CCn1nc(C(=O)OCC(=O)N2CCc3ccccc32)c2ccccc2c1=O`, the viability is 99.5% in experiment [1]; 99.5% (inactive) in experiment [3]; 88.2% (inactive) in experiment [4]; 96.8% (inactive) in experiment [5]; 94.6% in experiment [6] (setting [9]); 96.8% in experiment [6] (setting [10]). Besides, the Her2 level in experiment [2] was 106% (inactive). Moreover, the differential viability (reversal) in experiment [6] (H69AR cells + 2 uM doxorubicin) is 2.27% (inactive). For the same molecule, the inhibition in experiment [7] was 1.41% (inactive); in experiment [8], -11.2% (inactive).

Regarding `Cc1ccc(-n2c(=O)[nH]c3c(C(N)=O)nc(CC(C)C)nc32)cc1`, the viability was 105% in experiment [1]; 105% (inactive) in experiment [3]; 89% (inactive) in experiment [4]; 72.6% (inactive) in experiment [5]; 91.2% in experiment [6] (setting [9]); 72.6% in experiment [6] (setting [10]). The Her2 level in experiment [2] was 106% (inactive). The differential viability (reversal) in experiment [6] (H69AR cells + 2 uM doxorubicin) was -18.6% (inactive). Besides, the figures for the inhibition in experiment [7] and in experiment [8] were -2.76% (inactive) and 5.57% (inactive), respectively.

Regarding `O=S(NCc1ccco1)C12CC3CC(CC(C3)C1)C2` (stereo not given), the viability was 104% in experiment [1]; 104% (inactive) in experiment [3]; 93.5% (inactive) in experiment [4]; 88% (inactive) in experiment [5]; 84% in experiment [6] (setting [9]); 88% in experiment [6] (setting [10]). In addition, the Her2 level in experiment [2] was 116% (inactive). For the same molecule, the differential viability (reversal) in experiment [6] (H69AR cells + 2 uM doxorubicin) is 3.96% (inactive). Moreover, the inhibition in experiment [7] is -1.08% (inactive); in experiment [8] it was -5.4% (inactive).

Take `O=C(Nc1cccc(O)c1)c1ccccc1`: the viability is 93% in experiment [1]; 93% (inactive) in experiment [3]; 78% (inactive) in experiment [4]; 95.2% (inactive) in experiment [5]; 103% in experiment [6] (setting [9]); 95.2% in experiment [6] (setting [10]). Moreover, the Her2 level in experiment [2] was 123% (inactive). The differential viability (reversal) in experiment [6] (H69AR cells + 2 uM doxorubicin) was -7.51% (inactive). For the same molecule, the inhibition in experiment [7] was -5% (inactive); in experiment [8], -7.05% (inactive).

`Cc1ccccc1OCCN1C(=O)NC2(CCc3ccccc32)C1=O` (stereo not given): the viability in experiment [1] is 94.5%; in experiment [3], 94.5% (inactive); in experiment [4] it was 92.9% (inactive); in experiment [5], 82.7% (inactive); in experiment [6] (setting [9]) it was 82.7%; in experiment [6] (setting [10]) it was 82.7%. The Her2 level in experiment [2] was 83.5% (inactive). Besides, the differential viability (reversal) in experiment [6] (H69AR cells + 2 uM doxorubicin) is 0.01% (inactive). The figures for the inhibition in experiment [7] and in experiment [8] were -6.62% (inactive) and 0% (inactive), respectively.

For `CN1CC[n+]2cnc3ccccc3c21`, the viability in experiment [1] is 100%; in experiment [3] it was 100% (inactive); in experiment [4] it was 108% (inactive); in experiment [5] it was 97.3% (inactive); in experiment [6] (setting [9]), 89.1%; in experiment [6] (setting [10]) it was 97.3%. In experiment [2], the Her2 level is 92% (inactive). For the same molecule, in experiment [6] (H69AR cells + 2 uM doxorubicin), the differential viability (reversal) was 8.2% (inactive). In addition, the inhibition was -2.24% (inactive) in experiment [7] and 6.23% (inactive) in experiment [8].

For `CC(C)c1ccc(S(=O)(=O)N2CCN(CCC(=O)Nc3ccc(N(C)C)cc3)CC2)cc1`, the viability in experiment [1] was 100%; in experiment [3], 100% (inactive); in experiment [4] it was 66.8% (inactive); in experiment [5], 60.6% (inactive); in experiment [6] (setting [9]) it was 20.4%; in experiment [6] (setting [10]) it was 60.6%. In addition, the Her2 level in experiment [2] is 93% (inactive). Moreover, the differential viability (reversal) in experiment [6] (H69AR cells + 2 uM doxorubicin) is 40.2% (inactive). Moreover, the inhibition in experiment [7] was -3.29% (inactive); in experiment [8], -4.67% (inactive).

With `CCn1c(=O)n(CC(=O)Nc2cc(OC)ccc2OC)c(=O)c2ccccc21`, the viability in experiment [1] was 110%; in experiment [3] it was 110% (inactive); in experiment [4] it was 86% (inactive); in experiment [5] it was 87.4% (inactive); in experiment [6] (setting [9]) it was 69.7%; in experiment [6] (setting [10]) it was 87.4%. Besides, the Her2 level in experiment [2] was 77% (inactive). Besides, the differential viability (reversal) in experiment [6] (H69AR cells + 2 uM doxorubicin) was 17.7% (inactive). Besides, the inhibition in experiment [7] is -0.66% (inactive); in experiment [8], -0.32% (inactive).

Consider `Cc1cc(NC(=O)COC(=O)c2cccc(S(=O)(=O)N3CCOCC3)c2)no1`, for which the viability is 112% in experiment [1]; 112% (inactive) in experiment [3]; 92.4% (inactive) in experiment [4]; 91.1% (inactive) in experiment [5]; 84.8% in experiment [6] (setting [9]); 91.1% in experiment [6] (setting [10]). Moreover, the Her2 level in experiment [2] is 88% (inactive). The differential viability (reversal) in experiment [6] (H69AR cells + 2 uM doxorubicin) is 6.37% (inactive). Further, the inhibition was -5% (inactive) in experiment [7] and 1.9% (inactive) in experiment [8].

Take `O=C(CN1C(=O)c2ccccc2C1=O)Nc1ccccc1C(=O)N1CCCC1`: the viability is 83% in experiment [1]; 83% (inactive) in experiment [3]; 96% (inactive) in experiment [4]; 109% (inactive) in experiment [5]; 89% in experiment [6] (setting [9]); 109% in experiment [6] (setting [10]). In experiment [2], the Her2 level is 90.5% (inactive). Also, in experiment [6] (H69AR cells + 2 uM doxorubicin), the differential viability (reversal) was 19.7% (inactive). Moreover, the inhibition is -3.78% (inactive) in experiment [7] and 1.59% (inactive) in experiment [8].

As to `CCC(=O)N(Cc1cc2c(C)ccc(C)c2[nH]c1=O)C1CCCCC1`, the viability in experiment [1] was 86%; in experiment [3], 86% (inactive); in experiment [4] it was 79.2% (inactive); in experiment [5] it was 85.9% (inactive); in experiment [6] (setting [9]), 86.6%; in experiment [6] (setting [10]) it was 85.9%. In experiment [2], the Her2 level is 71.5% (inactive). The differential viability (reversal) in experiment [6] (H69AR cells + 2 uM doxorubicin) is -0.72% (inactive). For the same molecule, the inhibition was -6.71% (inactive) in experiment [7] and 0.32% (inactive) in experiment [8].

For `CC1Cc2nc(SCC(=O)Nc3ccc(F)cc3F)n(C)c(=O)c2S1` (stereo not given), the viability is 90% in experiment [1]; 90% (inactive) in experiment [3]; 102% (inactive) in experiment [4]; 91.7% (inactive) in experiment [5]; 100% in experiment [6] (setting [9]); 91.7% in experiment [6] (setting [10]). In addition, the Her2 level in experiment [2] was 100% (inactive). In addition, the differential viability (reversal) in experiment [6] (H69AR cells + 2 uM doxorubicin) is -8.34% (inactive). In addition, the inhibition in experiment [7] is -1.78% (inactive); in experiment [8], 2.7% (inactive).

In the case of `Cc1cc(-c2ccccc2)c(C#N)c(N)n1`, the viability is 114% in experiment [1]; 114% (inactive) in experiment [3]; 81.9% (inactive) in experiment [4]; 99.3% (inactive) in experiment [5]; 92.8% in experiment [6] (setting [9]); 99.3% in experiment [6] (setting [10]). The Her2 level in experiment [2] was 91% (inactive). Besides, the differential viability (reversal) in experiment [6] (H69AR cells + 2 uM doxorubicin) is 6.5% (inactive). In addition, the inhibition is -2.3% (inactive) in experiment [7] and -0.98% (inactive) in experiment [8].

With `COc1ccc(NCc2nnc(SCC(=O)Nc3cc(C)cc(C)c3)o2)cc1`, the viability was 112% in experiment [1]; 112% (inactive) in experiment [3]; 70% (inactive) in experiment [4]; 81.9% (inactive) in experiment [5]; 85.6% in experiment [6] (setting [9]); 81.9% in experiment [6] (setting [10]). The Her2 level in experiment [2] is 90.5% (inactive). Further, in experiment [6] (H69AR cells + 2 uM doxorubicin), the differential viability (reversal) was -3.66% (inactive). Further, the inhibition in experiment [7] was -6.53% (inactive); in experiment [8], -1.64% (inactive).
